This is a sample that favours compounds with a hit; in the whole collection about 2.9% have one here.
TRPC4 act: activators of mouse TRPC4 channel | Q9QUQ5 | HEK293 TRPC4beta/mu-opioid, Fluo4 calcium fluorescence; active compounds read high | B-score at 10 µM | hit rate 0.49% among 310,000;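 active = B-score above 5 SD of library B-scores, and initial fluorescence ratio not above library mean plus 5 SD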;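 note: positive B-score marks a calcium rise read as TRPC4 activation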
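Assay system: HEK293 cells stably co-expressing mouse TRPC4beta and mu-opioid receptor / Timing: Fluo4 dye loading 45 min at room temperature, 110 s recording / Signal: Fluo4 calcium-sensitive dye fluorescence, kinetic, 1 Hz baseline / Read-out: integrated baseline-normalised fluorescence ratio, converted to per-well B score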
TRPC6 inhibitor: blocks the mouse TRPC6 cation channel; Q61143; HEK293-TRPC6, membrane potential dye, ACh-evoked depolarization; active compounds read low; B-score at 10 µM; hit rate 1.1% among 310,000; AID 2553;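 active = B-score under library mean minus 3 SD, initial fluorescence not abnormally high, positive integrated signal ratio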;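 note: B-score derived from integrated fluorescence ratio over the kinetic read; more negative B-score means stronger inhibition of depolarization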
TRPC4 potent: allosterically enhances the mouse TRPC4 cation channel; hit rate 0.42% among 310,000; HEK293 TRPC4beta/mu-opioid, DAMGO EC20, Fluo-4 Ca2+ flux; active compounds read high; B-score at 10 µM; Q9QUQ5; AID 2227;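 active = B-score of calcium response area above 5 SD of library B-scores, with initial fluorescence ratio within 5 SD of library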
TRPC4 inh: blocks the mouse TRPC4 cation channel. Q9QUQ5. B-score at 10 µM. hit rate 0.39% among 300,000. HEK293 TRPC4beta/mu-opioid, DAMGO-evoked Fluo4 calcium flux; active compounds read low;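 active = B-score over 3 SD under the library average, no early fluorescence shift, positive overall ratio signal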
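Assay system: HEK293 cells with stable TRPC4beta plus mu-opioid receptor expression; Probe or stimulus: DAMGO in two steps, submaximal then maximal; Dosing: single-point compound dosing; Measured by: Fluo4 calcium-dye fluorescence, kinetic read; Read-out basis: B score from integrated Fluo4 fluorescence ratio.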
TRPC6 activator: activators of mouse TRPC6 channel. Q61143. B-score at 10 µM. HEK293-TRPC6 membrane potential dye fluorescence; active compounds read high. hit rate 0.13% among 310,000;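 active = B-score of the integrated fluorescence ratio above library mean plus 3 SD, and starting fluorescence ratio within library mean plus 5 SD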;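 note: higher score means more depolarization so channel activation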
Kir21 inh: Kir2.1 (mouse) channel inhibition; AID 1672; hit rate 0.85% among 310,000; P35561; HEK293-Kir2.1, FluxOR thallium flux fluorescence; active compounds read low; B-score at 10 µM;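 active = fluorescence ratio B-score at or below minus 3 SD of library scores, with starting-brightness B-score within 2 SD, cut at about -4.2 in these data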;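 note: channel flux triggered by added potassium and thallium sulfate stimulus; B-score of peak minus minimum fluorescence over baseline after thallium stimulus; more negative B-score means stronger Kir2.1 block with less thallium influx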
Each line names hits and unclear results; the compound was inactive in the other large screens.

OCCNCCSc1ccc(Cl)cc1	TRPC4 act 104
Cc1cccc2c1-c1sc(C(=O)NCCCN3CCCC(C)C3)cc1CO2 (configuration not stated)	TRPC4 act 48, Kir21 inh -4.7
CSC1=N/C(=C\c2ccc(Cl)cc2)C(=O)N1N(C)C	none
O=C(NC1CC1)C1CCN(C(=O)c2ccc(Cl)cc2Cl)CC1	none
Cc1ccc(Nc2cc(C)nc(NCc3ccccc3)n2)cc1	Kir21 inh -5.5
O=C(CCC(=O)c1cccs1)Nc1ccc(F)c(F)c1F	none
CCOC(=O)c1c(CSc2ccccc2)n(C)c2ccc(O)c(CN3CCN(C)CC3)c12	Kir21 inh -4.9
CC(=O)c1cccc(Nc2nc(-c3ccccc3)nc3ccccc23)c1	none
COC(=O)c1ccc(NC(=O)CC2C(=O)N(c3ccc(C)cc3)C(=O)N2CC(C)C)cc1 (configuration not stated)	none
COc1ccc(Cl)cc1C(=O)NNC(=O)c1ccncc1	none
c1csc(Cn2c(-c3cccs3)nc3ccccc32)c1	none
COc1ccc(NC(=O)C2CCCN(S(=O)(=O)c3ccccc3)C2)c(OC)c1 (configuration not stated)	none
CN(C)CCn1c(N)nc2ccccc21	TRPC4 potent 13
CCOc1ccccc1O[C@H](c1ccccc1)[C@H]1CNCCO1	TRPC4 act 161
O=C1CSC(c2ccc(Cl)cc2)N1C1CCCCC1 (configuration not stated)	Kir21 inh -6.1
O=[N+]([O-])c1cccc(-n2nnnc2CN2CCCC2)c1	none
O=C(CN1CCN(Cc2ccccc2)CC1)Nc1cccc(Br)c1	Kir21 inh -4.6
CCCOC(=O)c1ccc(NC(=O)c2nc3nc(C)cc(C)n3n2)cc1	none
COc1ccc(CC(=O)Oc2ccc(C)cc2Br)cc1S(=O)(=O)N1CCOCC1	none
CC(C)CCNCC(O)CON=C1c2ccccc2-c2ccccc21 (configuration not stated)	TRPC4 act 66, Kir21 inh -4.47
CC1(C)[C@@H](O)CC[C@]2(C)C3C(O)C=C4[C@H]5C[C@@](C)(C(=O)O)CC[C@]5(C)CC[C@]4(C)[C@]3(C)CC[C@@H]12 (some centres not stated)	TRPC4 act 210, TRPC4 inh -6
Cn1c(=O)cc(OCCCC(=O)NCCCN2CCN(Cc3ccccc3)CC2)c2ccccc21	TRPC4 potent 25
CC(C)NC(=O)CSc1nc(Cc2cccs2)nc2ccccc12	Kir21 inh -4.6
CCCCCCC1C(C#N)=C(N)OC2=C1C(=O)CC(C)(C)C2 (configuration not stated)	none
COc1ccc(C(CNC(=O)c2ccc(S(=O)(=O)N(C)C)cc2)N(C)C)cc1 (configuration not stated)	TRPC4 act 242
O=C(C[n+]1cccc2ccccc21)c1ccccc1	none
Cc1cc(NC2CCCCC2)nc(NCc2ccccc2)n1	Kir21 inh -13
O=S(=O)(NCc1cc(-c2ccccc2Cl)no1)c1ccc(Cl)cc1	TRPC4 potent 10
Clc1ccc(CN2C3=NCCN3c3ccccc32)cc1	TRPC4 inh -6
CCN(CC)C(=O)NC1CC2CCCC(C1)N2Cc1ccccc1 (configuration not stated)	none
CCOCCCNCc1cn(-c2ccc(F)cc2F)nc1-c1ccccc1C	TRPC4 act 77
CC(C)(C)c1cc(O)c(C(C)(C)C)cc1O	TRPC4 act 94
CCOC(=O)c1c(NC(=O)c2ccc(C)cc2)sc2c1CC(C)(C)OC2	none
NC(N)=NN=C1CCCCCCCCCCC1	TRPC4 act 49, Kir21 inh -11
Brc1ccc(CN2C3=NCCCN3c3ccccc32)cc1	TRPC4 inh -7
Cc1nnc2sc(-c3csc4c3CCCC4)nn12	TRPC4 inh -6
O=C(Oc1cccc2c(O)cccc12)c1ccccc1	Kir21 inh -5.4
Oc1ccc(-c2csc(-c3ccccc3)n2)cc1O	TRPC4 inh -6
C[C@H](NC(=O)[C@H](Cc1ccccc1)n1c(=O)[nH]c2ccccc2c1=O)C(=O)N1CCC[C@H]1C(=O)O	none
COc1cccc(-c2nc(CS(=O)(=O)CC(=O)Nc3cc(OC)ccc3OC)c(C)o2)c1	none
O=C(CN1C(=O)C2CC=CCC2C1=O)NCC(=O)Nc1ccc(F)c(F)c1 (configuration not stated)	none
COc1ccccc1N1CCN(C2CCCN(S(=O)(=O)c3ccccc3)C2)CC1 (configuration not stated)	TRPC4 inh -6
Cc1ccc(CNC(=O)[C@H](Cc2ccccc2)NC(=O)C2CCNCC2)cc1	none
CN(C)CCCN(C(=O)c1ccc2ccccc2c1)c1nc2cc3c(cc2s1)OCO3	none
Cc1cc(/C=N/NC(=O)c2cccc([N+](=O)[O-])c2)c(C)n1-c1ccc(Cl)cc1Cl	TRPC4 inh -6
CCOC(=O)C1(CCc2ccccc2)CCN(Cc2ccn[nH]2)CC1	TRPC4 inh -6
CC(Oc1ccc(Cl)cc1Cl)c1nc(-c2ccccn2)no1 (configuration not stated)	TRPC4 inh -6
O=C(COc1ccccc1)N1CCc2ccccc21	none
CCOCCCn1c(=O)c2ccccc2n2c(=S)[nH]nc12	none
CCCCN1C2=NC(c3ccccc3)CN2c2ccccc21 (configuration not stated)	TRPC4 inh -6
CCOc1ccc(NC(=O)CCNC(=O)C2CCN(S(=O)(=O)c3ccccc3)CC2)cc1	none
O=c1c2ccccc2[nH]c(=S)n1CCN1CCN(Cc2ccccc2)CC1	TRPC4 inh -6
Cc1cccc(N(C(=O)c2snc(C(N)=O)c2N)C(C)C(=O)NCC2CCCO2)c1 (configuration not stated)	none
O=S(=O)(c1ccccc1)N(Cc1ccccc1)c1ccccn1	Kir21 inh -6.7
O=[N+]([O-])c1cccc(N(CC(O)CN2CCCC2)S(=O)(=O)c2ccccc2)c1 (configuration not stated)	TRPC4 inh -8
NC(c1ccccc1)c1ccncc1 (configuration not stated)	none
Nc1ccc(C(=O)N/N=C/c2cn(Cc3ccccc3F)c3ccccc23)cc1	TRPC4 potent 11
CC[C@@H](C)C(NC(=O)OC(C)(C)C)c1cn([C@@H](Cc2cc3ccccc3[nH]2)C(=O)N2CCN(C(=O)OC(C)(C)C)CC2)nn1 (some centres not stated)	none
O=C(NC(=S)N1CCN(c2ccc([N+](=O)[O-])cc2Cl)CC1)c1ccco1	TRPC4 potent 12
S=C(NCc1ccccc1)N1CCN(C2CCCCC2)CC1	TRPC4 act 76
Cn1nnnc1SCCNCc1ccccc1OCc1ccc(Cl)cc1	TRPC4 inh -7, Kir21 inh -4.3

Bioassay records from PubChem.
